Experimental data: ChEMBL document CHEMBL5058577, “EUbOPEN Chemogenomics Library 2 (Multiplex)” (2022)

Tested on: Fibroblast
Experiment: Multiplex assay against human fibroblast
Format: toxicity, cell-based
Procedure, shortened: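 Compound was added to live cells that had been stained at seeding with Hoechst33342, BioTracker Green Microtubule Cytoskeleton Dye, MitoTracker Red and Annexin V Alexa Fluor 680, and imaging followed on a CQ1 microscope at 37°C and 5% CO2. CellPathfinder machine-learning gating divided cells into Hoechst high-intensity objects or normal cells, normal cells into healthy, pyknosed or fragmented nuclei, and pyknosed cells into mitotic or apoptotic. Tubulin, mitochondrial-mass and membrane-permeability phenotypes are per cents of healthy-nucleus cells.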

[1] = 12 h, 1 µM, compound concentration 1 uM, replicate 1
[2] = 12 h, 1 µM, compound concentration 1 uM, replicate 2
[3] = 12 h, 10 µM, compound concentration 10 uM, replicate 1
[4] = 12 h, 10 µM, compound concentration 10 uM, replicate 2
[5] = 24 h, 1 µM, compound concentration 1 uM, replicate 1
[6] = 24 h, 1 µM, compound concentration 1 uM, replicate 2
[7] = 24 h, 10 µM, compound concentration 10 uM, replicate 1
[8] = 24 h, 10 µM, compound concentration 10 uM, replicate 2
[9] = 48 h, 1 µM, compound concentration 1 uM, replicate 1
[10] = 48 h, 1 µM, compound concentration 1 uM, replicate 2
[11] = 48 h, 10 µM, compound concentration 10 uM, replicate 1
[12] = 48 h, 10 µM, compound concentration 10 uM, replicate 2

Compound: Oc1c(CN2CCN(c3ccccn3)CC2)cc(Cl)c2cccnc12
- Population Apoptotic (%) [1]: 73%
- Population Fragmented Nuclei (%) [1]: 17%
- Population Healthy Nuclei (%) [1]: 68%
- Population Hoechst High Intensity Objects (%) [1]: 4%
- Population Membrane Permeable-Phenotype (%) [1]: 1%
- Population Mitochondria Different-Phenotype (%) [1]: 0%
- Population Mitotic Cells (%) [1]: 26%
- Population Normal (%) [1]: 95%
- Population Pyknosed Nuclei (%) [1]: 14%
- Population Tubulin-Different-Phenotype (%) [1]: 27%
- Total Cell Count [1]: 168
- Population Apoptotic (%) [2]: 57%
- Population Fragmented Nuclei (%) [2]: 27%
- Population Healthy Nuclei (%) [2]: 54%
- Population Hoechst High Intensity Objects (%) [2]: 5%
- Population Membrane Permeable-Phenotype (%) [2]: 8%
- Population Mitochondria Different-Phenotype (%) [2]: 6%
- Population Mitotic Cells (%) [2]: 42%
- Population Normal (%) [2]: 94%
- Population Pyknosed Nuclei (%) [2]: 18%
- Population Tubulin-Different-Phenotype (%) [2]: 43%
- Total Cell Count [2]: 152
- Population Apoptotic (%) [3]: 41%
- Population Fragmented Nuclei (%) [3]: 17%
- Population Healthy Nuclei (%) [3]: 54%
- Population Hoechst High Intensity Objects (%) [3]: 5%
- Population Membrane Permeable-Phenotype (%) [3]: 0%
- Population Mitochondria Different-Phenotype (%) [3]: 25%
- Population Mitotic Cells (%) [3]: 58%
- Population Normal (%) [3]: 94%
- Population Pyknosed Nuclei (%) [3]: 27%
- Population Tubulin-Different-Phenotype (%) [3]: 67%
- Total Cell Count [3]: 130
- Population Apoptotic (%) [4]: 33%
- Population Fragmented Nuclei (%) [4]: 25%
- Population Healthy Nuclei (%) [4]: 58%
- Population Hoechst High Intensity Objects (%) [4]: 2%
- Population Membrane Permeable-Phenotype (%) [4]: 2%
- Population Mitochondria Different-Phenotype (%) [4]: 9%
- Population Mitotic Cells (%) [4]: 66%
- Population Normal (%) [4]: 97%
- Population Pyknosed Nuclei (%) [4]: 16%
- Population Tubulin-Different-Phenotype (%) [4]: 62%
- Total Cell Count [4]: 131
- Population Apoptotic (%) [5]: 50%
- Population Fragmented Nuclei (%) [5]: 19%
- Population Healthy Nuclei (%) [5]: 67%
- Population Hoechst High Intensity Objects (%) [5]: 3%
- Population Membrane Permeable-Phenotype (%) [5]: 0%
- Population Mitochondria Different-Phenotype (%) [5]: 3%
- Population Mitotic Cells (%) [5]: 50%
- Population Normal (%) [5]: 96%
- Population Pyknosed Nuclei (%) [5]: 13%
- Population Tubulin-Different-Phenotype (%) [5]: 30%
- Total Cell Count [5]: 174
- Population Apoptotic (%) [6]: 45%
- Population Fragmented Nuclei (%) [6]: 29%
- Population Healthy Nuclei (%) [6]: 56%
- Population Hoechst High Intensity Objects (%) [6]: 5%
- Population Membrane Permeable-Phenotype (%) [6]: 8%
- Population Mitochondria Different-Phenotype (%) [6]: 7%
- Population Mitotic Cells (%) [6]: 55%
- Population Normal (%) [6]: 94%
- Population Tubulin-Different-Phenotype (%) [6]: 47%
- Total Cell Count [6]: 153
- Population Apoptotic (%) [7]: 89%
- Population Fragmented Nuclei (%) [7]: 26%
- Population Healthy Nuclei (%) [7]: 46%
- Population Hoechst High Intensity Objects (%) [7]: 0%
- Population Membrane Permeable-Phenotype (%) [7]: 1%
- Population Mitochondria Different-Phenotype (%) [7]: 15%
- Population Mitotic Cells (%) [7]: 10%
- Population Normal (%) [7]: 100%
- Population Pyknosed Nuclei (%) [7]: 27%
- Population Tubulin-Different-Phenotype (%) [7]: 57%
- Total Cell Count [7]: 139
- Population Apoptotic (%) [8]: 56%
- Population Fragmented Nuclei (%) [8]: 35%
- Population Healthy Nuclei (%) [8]: 41%
- Population Hoechst High Intensity Objects (%) [8]: 2%
- Population Mitochondria Different-Phenotype (%) [8]: 11%
- Population Mitotic Cells (%) [8]: 43%
- Population Normal (%) [8]: 97%
- Population Pyknosed Nuclei (%) [8]: 22%
- Population Tubulin-Different-Phenotype (%) [8]: 68%
- Total Cell Count [8]: 134
- Population Apoptotic (%) [9]: 54%
- Population Fragmented Nuclei (%) [9]: 17%
- Population Healthy Nuclei (%) [9]: 67%
- Population Hoechst High Intensity Objects (%) [9]: 5%
- Population Membrane Permeable-Phenotype (%) [9]: 1%
- Population Mitochondria Different-Phenotype (%) [9]: 1%
- Population Mitotic Cells (%) [9]: 45%
- Population Normal (%) [9]: 94%
- Population Pyknosed Nuclei (%) [9]: 14%
- Population Tubulin-Different-Phenotype (%) [9]: 35%
- Total Cell Count [9]: 158
- Population Apoptotic (%) [10]: 70%
- Population Fragmented Nuclei (%) [10]: 25%
- Population Healthy Nuclei (%) [10]: 66%
- Population Hoechst High Intensity Objects (%) [10]: 0%
- Population Membrane Permeable-Phenotype (%) [10]: 4%
- Population Mitochondria Different-Phenotype (%) [10]: 4%
- Population Mitotic Cells (%) [10]: 30%
- Population Normal (%) [10]: 99%
- Population Pyknosed Nuclei (%) [10]: 7%
- Population Tubulin-Different-Phenotype (%) [10]: 37%
- Total Cell Count [10]: 137
- Population Apoptotic (%) [11]: 85%
- Population Fragmented Nuclei (%) [11]: 31%
- Population Healthy Nuclei (%) [11]: 32%
- Population Hoechst High Intensity Objects (%) [11]: 2%
- Population Membrane Permeable-Phenotype (%) [11]: 0%
- Population Mitochondria Different-Phenotype (%) [11]: 9%
- Population Mitotic Cells (%) [11]: 14%
- Population Normal (%) [11]: 97%
- Population Pyknosed Nuclei (%) [11]: 35%
- Population Tubulin-Different-Phenotype (%) [11]: 38%
- Total Cell Count [11]: 137
- Population Apoptotic (%) [12]: 78%
- Population Fragmented Nuclei (%) [12]: 34%
- Population Healthy Nuclei (%) [12]: 41%
- Population Membrane Permeable-Phenotype (%) [12]: 1%
- Population Mitochondria Different-Phenotype (%) [12]: 7%
- Population Mitotic Cells (%) [12]: 21%
- Population Pyknosed Nuclei (%) [12]: 24%
- Population Tubulin-Different-Phenotype (%) [12]: 65%

Compound: Cc1ccc(/C(=C\CN2CCCC2)c2ccccn2)cc1 [TRIPROLIDINE]
- Population Apoptotic (%) [1]: 52%
- Population Fragmented Nuclei (%) [1]: 17%
- Population Healthy Nuclei (%) [1]: 64%
- Population Hoechst High Intensity Objects (%) [1]: 3%
- Population Membrane Permeable-Phenotype (%) [1]: 0%
- Population Mitochondria Different-Phenotype (%) [1]: 9%
- Population Mitotic Cells (%) [1]: 47%
- Population Normal (%) [1]: 96%
- Population Pyknosed Nuclei (%) [1]: 18%
- Population Tubulin-Different-Phenotype (%) [1]: 29%
- Total Cell Count [1]: 119
- Population Apoptotic (%) [2]: 41%
- Population Fragmented Nuclei (%) [2]: 28%
- Population Healthy Nuclei (%) [2]: 45%
- Population Hoechst High Intensity Objects (%) [2]: 4%
- Population Membrane Permeable-Phenotype (%) [2]: 1%
- Population Mitotic Cells (%) [2]: 58%
- Population Normal (%) [2]: 95%
- Population Pyknosed Nuclei (%) [2]: 25%
- Population Tubulin-Different-Phenotype (%) [2]: 60%
- Total Cell Count [2]: 127
- Population Apoptotic (%) [3]: 57%
- Population Fragmented Nuclei (%) [3]: 14%
- Population Healthy Nuclei (%) [3]: 64%
- Population Hoechst High Intensity Objects (%) [3]: 2%
- Population Membrane Permeable-Phenotype (%) [3]: 0%
- Population Mitochondria Different-Phenotype (%) [3]: 5%
- Population Mitotic Cells (%) [3]: 42%
- Population Normal (%) [3]: 97%
- Population Pyknosed Nuclei (%) [3]: 20%
- Population Tubulin-Different-Phenotype (%) [3]: 44%
- Total Cell Count [3]: 139
- Population Apoptotic (%) [4]: 50%
- Population Fragmented Nuclei (%) [4]: 26%
- Population Healthy Nuclei (%) [4]: 52%
- Population Membrane Permeable-Phenotype (%) [4]: 9%
- Population Mitochondria Different-Phenotype (%) [4]: 9%
- Population Mitotic Cells (%) [4]: 50%
- Population Pyknosed Nuclei (%) [4]: 21%
- Population Tubulin-Different-Phenotype (%) [4]: 59%
- Total Cell Count [4]: 141
- Population Apoptotic (%) [5]: 43%
- Population Fragmented Nuclei (%) [5]: 17%
- Population Healthy Nuclei (%) [5]: 69%
- Population Hoechst High Intensity Objects (%) [5]: 4%
- Population Membrane Permeable-Phenotype (%) [5]: 1%
- Population Mitochondria Different-Phenotype (%) [5]: 3%
- Population Mitotic Cells (%) [5]: 56%
- Population Normal (%) [5]: 95%
- Population Pyknosed Nuclei (%) [5]: 13%
- Population Tubulin-Different-Phenotype (%) [5]: 23%
- Total Cell Count [5]: 128
- Population Apoptotic (%) [6]: 46%
- Population Fragmented Nuclei (%) [6]: 29%
- Population Healthy Nuclei (%) [6]: 43%
- Population Hoechst High Intensity Objects (%) [6]: 9%
- Population Membrane Permeable-Phenotype (%) [6]: 6%
- Population Mitochondria Different-Phenotype (%) [6]: 6%
- Population Mitotic Cells (%) [6]: 53%
- Population Normal (%) [6]: 90%
- Population Pyknosed Nuclei (%) [6]: 27%
- Population Tubulin-Different-Phenotype (%) [6]: 64%
- Total Cell Count [6]: 121
- Population Apoptotic (%) [7]: 47%
- Population Fragmented Nuclei (%) [7]: 15%
- Population Healthy Nuclei (%) [7]: 68%
- Population Hoechst High Intensity Objects (%) [7]: 4%
- Population Membrane Permeable-Phenotype (%) [7]: 0%
- Population Mitochondria Different-Phenotype (%) [7]: 3%
- Population Mitotic Cells (%) [7]: 52%
- Population Normal (%) [7]: 95%
- Population Pyknosed Nuclei (%) [7]: 15%
- Population Tubulin-Different-Phenotype (%) [7]: 41%
- Total Cell Count [7]: 142
- Population Apoptotic (%) [8]: 58%
- Population Fragmented Nuclei (%) [8]: 29%
- Population Healthy Nuclei (%) [8]: 52%
- Population Hoechst High Intensity Objects (%) [8]: 2%
- Population Membrane Permeable-Phenotype (%) [8]: 6%
- Population Mitochondria Different-Phenotype (%) [8]: 12%
- Population Mitotic Cells (%) [8]: 41%
- Population Normal (%) [8]: 97%
- Population Pyknosed Nuclei (%) [8]: 17%
- Population Tubulin-Different-Phenotype (%) [8]: 62%
- Total Cell Count [8]: 141
- Population Apoptotic (%) [9]: 54%
- Population Fragmented Nuclei (%) [9]: 26%
- Population Healthy Nuclei (%) [9]: 65%
- Population Hoechst High Intensity Objects (%) [9]: 3%
- Population Membrane Permeable-Phenotype (%) [9]: 1%
- Population Mitochondria Different-Phenotype (%) [9]: 2%
- Population Mitotic Cells (%) [9]: 45%
- Population Normal (%) [9]: 96%
- Population Pyknosed Nuclei (%) [9]: 8%
- Population Tubulin-Different-Phenotype (%) [9]: 31%
- Total Cell Count [9]: 135
- Population Apoptotic (%) [10]: 52%
- Population Fragmented Nuclei (%) [10]: 29%
- Population Healthy Nuclei (%) [10]: 48%
- Population Hoechst High Intensity Objects (%) [10]: 7%
- Population Membrane Permeable-Phenotype (%) [10]: 7%
- Population Mitochondria Different-Phenotype (%) [10]: 10%
- Population Mitotic Cells (%) [10]: 48%
- Population Normal (%) [10]: 92%
- Population Pyknosed Nuclei (%) [10]: 21%
- Population Tubulin-Different-Phenotype (%) [10]: 57%
- Total Cell Count [10]: 124
- Population Apoptotic (%) [11]: 38%
- Population Fragmented Nuclei (%) [11]: 20%
- Population Healthy Nuclei (%) [11]: 69%
- Population Hoechst High Intensity Objects (%) [11]: 7%
- Population Membrane Permeable-Phenotype (%) [11]: 1%
- Population Mitochondria Different-Phenotype (%) [11]: 6%
- Population Mitotic Cells (%) [11]: 61%
- Population Normal (%) [11]: 92%
- Population Pyknosed Nuclei (%) [11]: 9%
- Population Tubulin-Different-Phenotype (%) [11]: 35%
- Total Cell Count [11]: 142
- Population Apoptotic (%) [12]: 42%
- Population Fragmented Nuclei (%) [12]: 32%
- Population Healthy Nuclei (%) [12]: 56%
- Population Hoechst High Intensity Objects (%) [12]: 5%
- Population Membrane Permeable-Phenotype (%) [12]: 5%
- Population Mitochondria Different-Phenotype (%) [12]: 9%
- Population Mitotic Cells (%) [12]: 57%
- Population Normal (%) [12]: 94%
- Population Pyknosed Nuclei (%) [12]: 10%
- Population Tubulin-Different-Phenotype (%) [12]: 54%
- Total Cell Count [12]: 140
